Measured values: ChEMBL document CHEMBL4811287, “Discovery of dronedarone and its analogues as NLRP3 inflammasome inhibitors with potent anti-inflammation activity” (Bioorg Med Chem Lett, 2021)
Calls of active or inactive are those of the source. The calls are words filed in the database; no cut-off is given here.

Legend:
[1] = target: NACHT, LRR and PYD domains-containing protein 3 (Mus musculus, UniProt Q8R4B8); assay: (§1) Inhibition of NLRP3 inflammasome in LPS-primed mouse J774.A1 cells assessed as reduction in IL-1beta secretion preincubated with compound for 1 hr followed by nigericin stimulation for 1 hr by ELISA; format: cell-based
In short: (§2)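 J774A.1 murine macrophages primed with LPS, exposed to compound at indicated doses for 1 h, then stimulated with nigericin for another 1 h; IL-1β released into supernatant measured by ELISA.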

[2] = Inhibition of ATP-sensitive K+ channel in LPS-activated human monocytes assessed as inhibition of NLRP3 inflammasome activation-mediated IL-1beta release; format: cell-based; settings: Monocyte
[3] = test system: Microglia; assay: Inhibition of Ca2+ channel in mouse microglial cells assessed as inhibition of Abeta-stimulated NLRP3 inflammasome activation-mediated IL-1beta release at 36 nM by ELISA; format: cell-based
[4] = Inhibition of K+ channel in LPS-primed mouse bone marrow derived macrophages assessed as inhibition of NLRP3 inflammasome activation-mediated IL-1beta release; format: tissue-based; settings: BMDM
[5] = Inhibition of Cl- channel in human monocytes assessed as inhibition of ATP-induced NLRP3 inflammasome-activation mediated IL-1beta release; format: cell-based; settings: Monocyte
[6] = test system: Mus musculus; assay: Antiinflammatory activity against LPS-induced sepsis C57BL/6 mouse model assessed as decrease in peritoneal fluid TNF-alpha level at 100 mg/kg, ip administered as single dose prior to LPS challenge by ELISA; format: functional, organism-based
In short: (§3)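 C57BL/6 mice given 100 mg/kg ahead of intraperitoneal LPS injection. Serum and peritoneal lavage fluid collected and cytokines (IL-1β, IL-6, TNF-α) quantified by ELISA. n = 5 per group, means ± SEM, compared against LPS-only group.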

[7] = test system: Mus musculus; assay: Antiinflammatory activity against LPS-induced sepsis C57BL/6 mouse model assessed as decrease in serum IL-1beta level at 100 mg/kg, ip administered as single dose prior to LPS challenge by ELISA; format: functional; settings: C57BL/6, ip; in short: as §3
[8] = test system: Mus musculus; assay: Antiinflammatory activity against LPS-induced sepsis C57BL/6 mouse model assessed as decrease in serum TNF-alpha level at 100 mg/kg, ip administered as single dose prior to LPS challenge by ELISA; format: functional; settings: C57BL/6, ip; in short: as §3
[9] = target: NACHT, LRR and PYD domains-containing protein 3 (Mus musculus) (UniProt Q8R4B8); assay: as §1; format: cell-based; settings: time 2.0 hrs; in short: as §2
[10] = target: NACHT, LRR and PYD domains-containing protein 3 (Mus musculus) (UniProt Q8R4B8); assay: Inhibition of NLRP3 inflammasome in LPS/nigericin-stimulated mouse J774.A1 cells assessed as effect on pro-IL-1beta expression level in cell lysates by Western blot analysis; format: subcellular
In short: (§4)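 LPS-primed J774A.1 cells treated with compound, then nigericin-activated; NLRP3-related proteins analysed by Western blot in cell supernatant (caspase-1 p20, IL-1β) and cell lysate.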

[11] = test system: J774.A1; assay: Effect on NLRP3 expression in LPS/nigericin-stimulated mouse J774.A1 cell lysates by western blot analysis; format: functional, subcellular; in short: as §4
[12] = target: NACHT, LRR and PYD domains-containing protein 3 (Mus musculus) (UniProt Q8R4B8); assay: Inhibition of NLRP3 inflammasome in LPS/nigericin-stimulated mouse J774.A1 cells assessed as effect on pro-caspase-1 expression level in cell lysates by Western blot analysis; format: subcellular; in short: as §4
[13] = test system: Mus musculus; assay: Antiinflammatory activity against LPS-induced sepsis C57BL/6 mouse model assessed as decrease in serum IL-6 level at 100 mg/kg, ip administered as single dose prior to LPS challenge by ELISA; format: functional; settings: C57BL/6, ip; in short: as §3
[14] = target: NACHT, LRR and PYD domains-containing protein 3 (Mus musculus) (UniProt Q8R4B8); assay: Inhibition of NLRP3 inflammasome in LPS/nigericin-stimulated mouse J774.A1 cells assessed as reduction in caspase 1 p20 level in cell supernatants by Western blot analysis; settings: dose 1-20 µM; in short: as §4
[15] = target: NACHT, LRR and PYD domains-containing protein 3 (Mus musculus) (UniProt Q8R4B8); assay: Inhibition of NLRP3 inflammasome in LPS/nigericin-stimulated mouse J774.A1 cells assessed as effect on ASC expression level in cell lysates by Western blot analysis; format: subcellular; in short: as §4
[16] = test system: Mus musculus; assay: Antiinflammatory activity against LPS-induced sepsis C57BL/6 mouse model assessed as decrease in peritoneal fluid IL-6 level at 100 mg/kg, ip administered as single dose prior to LPS challenge by ELISA; format: functional; settings: C57BL/6, ip; in short: as §3
[17] = target: NACHT, LRR and PYD domains-containing protein 3 (Mus musculus) (UniProt Q8R4B8); assay: Inhibition of NLRP3 inflammasome in LPS/nigericin-stimulated mouse J774.A1 cells assessed as reduction in IL-1beta level in cell supernatant by Western blot analysis; settings: dose 1-20 µM; in short: as §4
[18] = test system: Mus musculus; assay: Antiinflammatory activity against LPS-induced sepsis C57BL/6 mouse model assessed as decrease in peritoneal fluid IL-1beta level at 100 mg/kg, ip administered as single dose prior to LPS challenge by ELISA; format: functional; settings: C57BL/6, ip; in short: as §3

Sequence of NACHT, LRR and PYD domains-containing protein 3 (Q8R4B8 whole entry, the tested form may be a part): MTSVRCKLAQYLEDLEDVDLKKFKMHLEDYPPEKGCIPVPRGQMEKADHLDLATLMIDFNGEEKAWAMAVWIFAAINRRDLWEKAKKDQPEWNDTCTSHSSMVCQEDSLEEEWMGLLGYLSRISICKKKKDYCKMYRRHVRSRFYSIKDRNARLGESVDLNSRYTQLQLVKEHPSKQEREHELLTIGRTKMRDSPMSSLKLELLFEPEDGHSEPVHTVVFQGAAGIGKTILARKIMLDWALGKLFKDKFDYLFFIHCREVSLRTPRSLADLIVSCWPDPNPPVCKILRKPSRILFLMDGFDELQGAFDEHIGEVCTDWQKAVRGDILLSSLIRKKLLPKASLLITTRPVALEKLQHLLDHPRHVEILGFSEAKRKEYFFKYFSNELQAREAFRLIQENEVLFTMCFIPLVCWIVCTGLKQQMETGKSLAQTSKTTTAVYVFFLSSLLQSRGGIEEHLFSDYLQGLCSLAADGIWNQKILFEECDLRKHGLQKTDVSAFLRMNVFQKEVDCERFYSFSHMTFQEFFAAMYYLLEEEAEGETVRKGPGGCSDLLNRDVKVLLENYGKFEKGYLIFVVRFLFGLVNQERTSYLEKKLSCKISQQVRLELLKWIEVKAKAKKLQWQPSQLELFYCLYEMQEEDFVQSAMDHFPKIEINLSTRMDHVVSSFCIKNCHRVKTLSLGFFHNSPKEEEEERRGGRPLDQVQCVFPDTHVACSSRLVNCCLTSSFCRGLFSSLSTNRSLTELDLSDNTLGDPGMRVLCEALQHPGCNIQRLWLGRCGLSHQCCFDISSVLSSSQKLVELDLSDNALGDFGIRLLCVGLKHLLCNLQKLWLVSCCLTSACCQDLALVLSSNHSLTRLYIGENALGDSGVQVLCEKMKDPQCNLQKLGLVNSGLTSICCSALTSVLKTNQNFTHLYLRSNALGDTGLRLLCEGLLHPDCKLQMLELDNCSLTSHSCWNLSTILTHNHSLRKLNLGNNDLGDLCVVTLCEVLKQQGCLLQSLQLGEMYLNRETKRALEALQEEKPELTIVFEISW
Sequence of NACHT, LRR and PYD domains-containing protein 3 (Mus musculus) (Q8R4B8 whole entry, the tested form may be a part): as above

Row | IC50 [1] | Compound | other results
1 | 11.4 µM | CCCCc1oc2ccc(NS(=O)(=O)NC)cc2c1C(=O)c1ccc(OCCCN(CCCC)CCCC)cc1 | –
2 | 25.3 µM | C=CS(=O)(=O)Nc1ccc2oc(CCCC)c(C(=O)c3ccc(OCCCN(CCCC)CCCC)cc3)c2c1 | –
3 | 13.4 µM | CCCCc1oc2ccc(NS(=O)(=O)N(C)C)cc2c1C(=O)c1ccc(OCCCN(CCCC)CCCC)cc1 | –
4 | 22.2 µM | CCCCc1oc2ccc(S(=O)(=O)NC)cc2c1C(=O)c1ccc(OCCCN(CCCC)CCCC)cc1 | –
5 | 6.84 µM | CCCCc1oc2ccc(NS(C)(=O)=O)cc2c1C(=O)c1ccc(OCCCN(CCCC)CCCC)cc1 [DRONEDARONE] | –
6 | 7.65 µM | CCCCc1oc2ccc(NS(=O)(=O)NC(C)C)cc2c1C(=O)c1ccc(OCCCN(CCCC)CCCC)cc1 | –
7 | 61.1 µM | CCCCc1oc2ccc(S(=O)(=O)N(C)C)cc2c1C(=O)c1ccc(OCCCN(CCCC)CCCC)cc1 | –
8 | 26.7 µM | CCCCc1oc2ccc(S(N)(=O)=O)cc2c1C(=O)c1ccc(OCCCN(CCCC)CCCC)cc1 | –
9 | > 100 µM | CCCCc1oc2ccc(S(=O)(=O)NCCN(C)C)cc2c1C(=O)c1ccc(OCCCN(CCCC)CCCC)cc1 | –
10 | 42.5 µM | CCCCc1oc2ccc(S(=O)(=O)NC(C)C)cc2c1C(=O)c1ccc(OCCCN(CCCC)CCCC)cc1 | –
11 | 19 µM | CCCCc1oc2ccc(NS(=O)(=O)CC)cc2c1C(=O)c1ccc(OCCCN(CCCC)CCCC)cc1 | –
12 | > 100 µM | CCCCc1oc2ccc(S(=O)(=O)N(CCC)CCC)cc2c1C(=O)c1ccc(OCCCN(CCCC)CCCC)cc1 | –
13 | 83.8 µM | CCCCc1oc2ccc(S(=O)(=O)NOC)cc2c1C(=O)c1ccc(OCCCN(CCCC)CCCC)cc1 | –

More lines, now with the values behind:

Row | Compound | IC50 [1] | other results
14 | CCCCc1oc2ccc(NS(=O)(=O)C3CC3)cc2c1C(=O)c1ccc(OCCCN(CCCC)CCCC)cc1 | 45.5 µM | –
15 | C=CC(=O)Nc1ccc2oc(CCCC)c(C(=O)c3ccc(OCCCN(CCCC)CCCC)cc3)c2c1 | 26.7 µM | –
16 | CCCCc1oc2ccc(NC(=O)NC(C)C)cc2c1C(=O)c1ccc(OCCCN(CCCC)CCCC)cc1 | 13.3 µM | –
17 | CCCCc1oc2ccc(NS(=O)(=O)c3ccc(C(F)(F)F)cc3)cc2c1C(=O)c1ccc(OCCCN(CCCC)CCCC)cc1 | 81.6 µM | –
18 | CCCCc1oc2ccc(NS(=O)(=O)c3ccc(OC)cc3)cc2c1C(=O)c1ccc(OCCCN(CCCC)CCCC)cc1 | 27.9 µM | –
19 | CCCCc1oc2ccc(N)cc2c1C(=O)c1ccc(OCCCN(CCCC)CCCC)cc1 | > 100 µM | –
20 | CCCCc1oc2ccc(NS(=O)(=O)c3ccc(F)cc3)cc2c1C(=O)c1ccc(OCCCN(CCCC)CCCC)cc1 | 12.7 µM | –
21 | CCCCc1oc2ccc(NC(=O)Nc3ccc(OC)cc3)cc2c1C(=O)c1ccc(OCCCN(CCCC)CCCC)cc1 | 24.5 µM | –
22 | CCCCc1oc2ccc(NC(=O)c3ccc(OC)cc3)cc2c1C(=O)c1ccc(OCCCN(CCCC)CCCC)cc1 | > 100 µM | –
23 | CCCCc1oc2ccc(NC(=O)Nc3ccc(C)cc3)cc2c1C(=O)c1ccc(OCCCN(CCCC)CCCC)cc1 | 71.2 µM | –
24 | CCCCc1oc2ccc(NS(=O)(=O)C3CCCCC3)cc2c1C(=O)c1ccc(OCCCN(CCCC)CCCC)cc1 | 25 µM | –
25 | COc1ccc(Cl)cc1C(=O)NCCc1ccc(S(=O)(=O)NC(=O)NC2CCCCC2)cc1 [GLYBURIDE] | – | IC50 [2]: 12 µM
26 | CCCCc1oc2ccc(NC(C)=O)cc2c1C(=O)c1ccc(OCCCN(CCCC)CCCC)cc1 | 6.77 µM | –
27 | CCCCc1oc2ccc(NC(=O)Nc3ccc(Cl)cc3)cc2c1C(=O)c1ccc(OCCCN(CCCC)CCCC)cc1 | 16.1 µM | –
28 | COCCOC(=O)C1=C(C)NC(C)=C(C(=O)OC(C)C)C1c1cccc([N+](=O)[O-])c1 (stereo not given) | – | inhibition [3]: 48%
29 | CCCCC(=O)Nc1ccc2oc(CCCC)c(C(=O)c3ccc(OCCCN(CCCC)CCCC)cc3)c2c1 | 5.82 µM | –
30 | CCCCc1oc2ccccc2c1C(=O)c1ccc(OCCCN(CCCC)CCCC)cc1 | > 100 µM | –
31 | CCCCc1oc2ccc(NC(=O)NC3CCCC3)cc2c1C(=O)c1ccc(OCCCN(CCCC)CCCC)cc1 | 25 µM | –
32 | CCCCc1oc2ccc(NC(=O)NCCC)cc2c1C(=O)c1ccc(OCCCN(CCCC)CCCC)cc1 | 19.2 µM | –
33 | CC(O)CC(=O)O (stereo not drawn) [3-HYDROXYBUTYRIC ACID, (+/-)-] | – | IC50 [4]: 2000 µM
34 | C=C(CC)C(=O)c1ccc(OCC(=O)O)c(Cl)c1Cl [ETHACRYNIC ACID] | – | IC50 [5]: 3 µM
35 | CCCCc1oc2ccc(NS(=O)(=O)c3cccnc3)cc2c1C(=O)c1ccc(OCCCN(CCCC)CCCC)cc1 | 33.4 µM | –
36 | CCCCc1oc2ccc(NC(=O)C(C)(C)C)cc2c1C(=O)c1ccc(OCCCN(CCCC)CCCC)cc1 | 9.03 µM | –
37 | CCCCc1oc2ccc(NS(=O)(=O)c3ccc(C)cc3)cc2c1C(=O)c1ccc(OCCCN(CCCC)CCCC)cc1 | 25 µM | –
38 | CCCCc1oc2ccc(NC(=O)c3ccccc3)cc2c1C(=O)c1ccc(OCCCN(CCCC)CCCC)cc1 | 13.3 µM | –
39 | CCCCc1oc2ccc(NC(=O)Nc3ccc(C#N)cc3)cc2c1C(=O)c1ccc(OCCCN(CCCC)CCCC)cc1 | 18.5 µM | –
40 | CCCCc1oc2ccc(NC(=O)C(C)C)cc2c1C(=O)c1ccc(OCCCN(CCCC)CCCC)cc1 | 3.85 µM | Activity [6]: inactive; inhibition in vivo at 100 mg/kg [7]: 42%; inhibition in vivo at 100 mg/kg [8]: 18%; inhibition [9]: Dose-Dependent Effect; inhibition [10]: inactive; Activity [11]: inactive; inhibition [12]: inactive; inhibition in vivo at 100 mg/kg [13]: 0%; inhibition [14]: Dose-Dependent Effect; inhibition [15]: inactive; inhibition in vivo at 100 mg/kg [16]: 2%; inhibition [17]: Dose-Dependent Effect; inhibition in vivo at 100 mg/kg [18]: 22%
41 | CCCCc1oc2ccc(NC(=O)NC3CCCCC3)cc2c1C(=O)c1ccc(OCCCN(CCCC)CCCC)cc1 | 74.8 µM | –
42 | CCCCc1oc2ccc(NS(=O)(=O)c3ccccc3)cc2c1C(=O)c1ccc(OCCCN(CCCC)CCCC)cc1 | 10.7 µM | –
